Measured values from the array DNA melting data of Ke et al. (doi:10.1101/2024.01.08.574731).

Tests used:
[1] = folding enthalpy; higher = less favourable; fluorescence melt of hairpins on a sequencing array, two-state fit; conditions: sodium 0.088 M
Summary of the method: (§1)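 Bootstrapped two-state fits yielded melting temperature and folding enthalpy for library hairpins. Cy3 fluorescence, with annealed Cy3 and quencher oligos, was imaged on a sequenced MiSeq flow cell in 50 mM Na-HEPES pH 8.0, 25 mM NaCl in 2.5 °C steps up to 60 °C, and normalised to pre-quench Cy3 and to control constructs. Four replicates were combined by inverse variance, and fitted temperatures were raised by 9.35 °C to match UV melts.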

[2] = melting temperature; fluorescence melt of hairpins on a sequencing array, two-state fit, raised by 9.35 °C to match UV melts; conditions: sodium 0.088 M
Summary of the method: as §1

Sequence	folding enthalpy [1] [kcal/mol]	Tm [2] [°C]
CGCACGCGGAAACGCGCG (((..(((....))))))	-9.61	57
CGCACGGAAACGTACGCG ((((((....)))..)))	-22.1	46.1
CGCACGGAAACGTGTGCG ((((((....)))..)))	-17.6	57.5
CGCACGGAAACGTTAGCG ((((((....)))..)))	-31.9	44.8
CGCAGCCGGAAACGGGCG (((..(((....))))))	-20	47.9
CGCATCGGAAACGAAGCG (((.(((....))).)))	-31.2	51.7
CGCATCGGAAACGAGCG (((.(((....))))))	-31.8	49.5
CGCATGCGGAAACGCGCG (((..(((....))))))	-20.8	52.1
CGCCACCGGAAACGGGCG (((..(((....))))))	-26.2	49.3
CGCCACGGAAACGTAGCG (((.(((....))).)))	-37.7	50.1
CGCCACGGAAACGTCGCG (((.(((....))).)))	-39.2	48.3
CGCCAGAAATGGCG (((((....)))))	-31.5	66.4
CGCCCGGAAACGGCGGCG ((((((....)))..)))	-24.4	55.7
CGCCCGGAAACGGCTGCG ((((((....)))..)))	-21.1	46.2
CGCCCGGAAACGGTTGCG ((((((....)))..)))	-25.5	48.6
CGCCGACGGAAACGTGCG (((..(((....))))))	-27.6	45.5
CGCCGGCGGAAACGCGCG (((..(((....))))))	-21.1	51.5
CGCCTCGGAAACGAGCG (((.(((....))))))	-26.9	54.8
CGCGACCGGAAACGGGCG (((..(((....))))))	-11.7	60
CGCGATCGGAAACGAGCG (((..(((....))))))	-34.2	53
CGCGCGGAAACGCCGCG ((((((....))).)))	-20	69.2
CGCGCGGAAACGCCGGCG ((((((....)))..)))	-22.2	54.3
CGCGGAAAGGTCCGCG ((((((....))))))	-45.8	61.9

Sequence	folding enthalpy [1] [kcal/mol]	Tm [2] [°C]
CGCGGAACTGTCCGCG ((((((....))))))	-45.6	64.8
CGCGGAACTTCCGCG ((((((...))))))	-37.8	61.3
CGCGGAATTATCCGCG ((((((....))))))	-41.5	67.2
CGCGGACCAATCCGCG ((((((....))))))	-39.2	62.2
CGCGGACCTCTCCGCG ((((((....))))))	-31.9	68.7
CGCGGACGGAAACGTGCG (((..(((....))))))	-36.2	50
CGCGGACGGCTCCGCG ((((((....))))))	-23.5	68.5
CGCGGATAACTCCGCG ((((((....))))))	-38	62.2
CGCGGGCGGAAACGCGCG (((..(((....))))))	-14.9	65.4
CGCGTACGGAAACGTGCG (((..(((....))))))	-23.7	50
CGCGTCCGGAAACGGGCG (((..(((....))))))	-14	55.2
CGCTCGGAAACGAAGCG ((((((....))).)))	-29.5	53.6
CGCTCGGAAACGACAGCG ((((((....)))..)))	-25.5	45
CGCTCGGAAACGAGTGCG ((((((....)))..)))	-15.8	44.9
CGCTGACGGAAACGTGCG (((..(((....))))))	-26.1	47.5
CGCTGCCGGAAACGGGCG (((..(((....))))))	-22.8	46.7
CGCTGCGGAAACGCCGCG (((.(((....))).)))	-29.1	56.5
CGCTTCGGAAACGATGCG (((.(((....))).)))	-43.3	54.6
CGGAACCGGAAACGGCCG (((..(((....))))))	-23.2	40.1
CGGAACGGAAACGTCCG (((.(((....))))))	-30.1	47.8
CGGAAGCGGAAACGCCCG (((..(((....))))))	-21.3	50.5
CGGAATCGGAAACGACCG (((..(((....))))))	-16.6	35.3
CGGACCCGGAAACGGCCG (((..(((....))))))	-18.8	38.9

Sequence	folding enthalpy [1] [kcal/mol]	Tm [2] [°C]
CGGACGCGGAAACGCCCG (((..(((....))))))	-25.3	48.8
CGGACGGAAACGTTTCCG ((((((....)))..)))	-12.5	46.4
CGGAGCGGAAACGCACCG (((.(((....))).)))	-35	58.7
CGGAGCGGAAACGCGCCG (((.(((....))).)))	-27	68.6
CGGAGTCGGAAACGACCG (((..(((....))))))	-15.9	41.3
CGGATCGGAAACGAACCG (((.(((....))).)))	-42.7	52
CGGATCGGAAACGACCCG (((.(((....))).)))	-38.1	50
CGGATGAAAATCCG (((((....)))))	-25.5	56
CGGCAACGGAAACGTCCG (((..(((....))))))	-13	39.2
CGGCACCGGAAACGGCCG (((..(((....))))))	-29.1	49.2
CGGCACGGAAACGTACCG (((.(((....))).)))	-30.5	50.4
CGGCCGGAAACGGCCCCG ((((((....)))..)))	-6	35.4
CGGCCGGAAACGGTACCG ((((((....)))..)))	-18.4	43.1
CGGCCGGAAACGGTCCG ((((((....))).)))	-32	57.7
CGGCGCGGAAACGCTCCG (((.(((....))).)))	-33.7	56.5
CGGCGGCGGAAACGCCCG (((..(((....))))))	-10.4	49.3
CGGCTCGGAAACGACCCG (((.(((....))).)))	-29.4	42.9
CGGCTCGGAAACGACCG (((.(((....))))))	-31.8	50.9
CGGGACGGAAACGTGCCG (((.(((....))).)))	-19.1	60.3
CGGGCGGAAACGCACCCG ((((((....)))..)))	-13.1	48.8
CGGGCGGAAACGCCTCCG ((((((....)))..)))	-8.08	36.1
CGGGCGGAAACGCGACCG ((((((....)))..)))	-30.5	57.8
CGGGCGGAAACGCGGCCG ((((((....)))..)))	-36	59.5

Sequence	folding enthalpy [1] [kcal/mol]	Tm [2] [°C]
CGGGCGGAAACGCTACCG ((((((....)))..)))	-24.3	45.8
CGGGCGGAAACGCTCCCG ((((((....)))..)))	-14.7	48.1
CGGGCGGAAACGCTCCG ((((((....))).)))	-26.4	54.2
CGGGTCGGAAACGATCCG (((.(((....))).)))	-45.1	58
CGGTAACGGAAACGTCCG (((..(((....))))))	-24.6	37.9
CGGTACGGAAACGTTCCG (((.(((....))).)))	-32.4	49.8
CGGTCCCGGAAACGGCCG (((..(((....))))))	-21.1	41.3
CGGTCCGGAAACGGTCCG (((.(((....))).)))	-40.5	55.6
CGGTCGGAAACGACGCCG ((((((....)))..)))	-11.7	36.7
CGGTCGGAAACGAGACCG ((((((....)))..)))	-38.6	49.9
CGGTCGGAAACGATTCCG ((((((....)))..)))	-19.8	43.9
CGGTGCGGAAACGCTCCG (((.(((....))).)))	-34.8	62
CGGTTCGGAAACGATCCG (((.(((....))).)))	-36	51
CGGTTGCGGAAACGCCCG (((..(((....))))))	-22.3	46.5
CGGTTTCGGAAACGACCG (((..(((....))))))	-17.1	38
CGTAACGGAAACGTGACG (((.(((....))).)))	-47	49.6
CGTAATCGGAAACGAACG (((..(((....))))))	-7.75	20.9
CGTACGGAAACGTAACG ((((((....))).)))	-28.7	45.3
CGTACGGAAACGTCAACG ((((((....)))..)))	-13.5	32.2
CGTACGGAAACGTTTACG ((((((....)))..)))	-16	37.3
CGTAGCGGAAACGCCACG (((.(((....))).)))	-32	46.9
CGTATGAAAATACG (((((....)))))	-24.1	47.4
